Assay results from ChEMBL document CHEMBL4622985, “Design, Synthesis, and Pharmacological Characterization of Heterobivalent Ligands for the Putative 5-HT2A/mGlu2 Receptor Complex” (J Med Chem, 2020).

Key:
[1] = biological target: T1, Metabotropic glutamate receptor 2 (Homo sapiens, UniProt Q14416); experiment: Positive modulator activity at human mGlu2 receptor expressed in HEK293 cells co-expressing Gqo5 assessed as increase in intracellular Ca2+ mobilization incubated for 1 hr in presence of EC20 glutamate by Fluo-4 dye based fluorescence assay; type: functional, cell-based
T1 sequence (Q14416 whole entry): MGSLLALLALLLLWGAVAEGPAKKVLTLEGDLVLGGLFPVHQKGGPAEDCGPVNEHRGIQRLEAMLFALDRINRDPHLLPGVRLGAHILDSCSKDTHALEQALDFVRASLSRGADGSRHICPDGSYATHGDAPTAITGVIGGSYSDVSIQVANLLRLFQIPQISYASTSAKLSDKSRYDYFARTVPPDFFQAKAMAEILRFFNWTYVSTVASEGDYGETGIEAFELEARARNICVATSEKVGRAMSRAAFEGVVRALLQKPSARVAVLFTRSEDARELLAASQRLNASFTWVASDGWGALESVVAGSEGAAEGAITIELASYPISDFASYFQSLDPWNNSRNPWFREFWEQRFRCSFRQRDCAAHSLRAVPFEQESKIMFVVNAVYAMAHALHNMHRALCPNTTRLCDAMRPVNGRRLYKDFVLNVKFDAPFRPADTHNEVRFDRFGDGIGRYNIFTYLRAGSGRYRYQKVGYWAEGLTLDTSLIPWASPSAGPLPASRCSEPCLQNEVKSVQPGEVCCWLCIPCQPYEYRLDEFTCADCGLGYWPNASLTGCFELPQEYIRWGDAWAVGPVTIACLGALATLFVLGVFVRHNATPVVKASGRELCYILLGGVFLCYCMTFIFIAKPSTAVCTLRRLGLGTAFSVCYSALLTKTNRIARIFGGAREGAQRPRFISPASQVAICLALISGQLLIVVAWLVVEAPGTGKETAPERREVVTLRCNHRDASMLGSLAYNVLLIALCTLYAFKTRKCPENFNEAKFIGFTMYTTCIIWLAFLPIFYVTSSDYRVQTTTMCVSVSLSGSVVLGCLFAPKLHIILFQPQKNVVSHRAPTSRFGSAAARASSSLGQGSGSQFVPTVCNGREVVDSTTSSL

[2] = biological target: T2, 5-hydroxytryptamine receptor 2A/Metabotropic glutamate receptor 2 (Homo sapiens, UniProt P28223+Q14416); experiment: Antagonist activity at human 5HT2A/mGlu2 receptor expressed in HEK293 cells assessed as inhibition of 5HT-induced intracellular Ca2+ mobilization incubated for 1 hr by Fluo-4 dye based fluorescence assay 5HT2A_HUMAN/GRM2_HUMAN P28223/Q14416; type: functional, cell-based
T2 sequence (P28223 whole entry): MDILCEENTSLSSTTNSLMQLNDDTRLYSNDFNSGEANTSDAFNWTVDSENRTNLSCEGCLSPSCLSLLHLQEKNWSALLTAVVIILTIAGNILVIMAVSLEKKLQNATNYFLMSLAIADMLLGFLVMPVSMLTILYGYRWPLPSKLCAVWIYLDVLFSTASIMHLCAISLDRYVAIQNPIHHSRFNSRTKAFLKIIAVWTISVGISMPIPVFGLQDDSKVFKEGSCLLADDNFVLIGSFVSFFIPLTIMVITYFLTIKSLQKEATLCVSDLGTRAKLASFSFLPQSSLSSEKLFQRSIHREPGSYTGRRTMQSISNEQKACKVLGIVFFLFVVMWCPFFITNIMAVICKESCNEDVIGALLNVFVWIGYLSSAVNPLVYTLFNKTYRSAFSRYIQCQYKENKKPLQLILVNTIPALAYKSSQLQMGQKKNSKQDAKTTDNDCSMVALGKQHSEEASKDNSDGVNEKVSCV
T2 sequence (Q14416 whole entry): as the sequence (Q14416 whole entry) above

[3] = biological target: T2, 5-hydroxytryptamine receptor 2A/Metabotropic glutamate receptor 2; experiment: Antagonist activity at human 5HT2A/mGlu2 receptor expressed in HEK293 cells co-expressing Gqo5 assessed as inhibition of glutamate-induced intracellular Ca2+ mobilization incubated for 1 hr by Fluo-4 dye based fluorescence assay 5HT2A_HUMAN/GRM2_HUMAN P28223/Q14416; type: functional, cell-based
[4] = biological target: T3, 5-hydroxytryptamine receptor 2A (Homo sapiens, UniProt P28223); experiment: Displacement of [3H]-ketanserin from human HT2A receptor expressed in HEK293 cell membranes incubated for 2 hrs by scintillation counting method
T3 sequence (P28223 whole entry): as the sequence (P28223 whole entry) above
Procedure, shortened: (§1)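 Membranes from stable HEK293 lines were homogenized and centrifuged twice at 50.000g, 4 °C, then resuspended in 50 mM Tris-HCl, 10 mM MgCl2, 0.1 mM EDTA, pH 7.4. Competition used fixed [3H]ketanserin ~1.5 nM (1.3−1.8 nM) against varied test compound, with bound/free kept <10%. Incubation ran 2 h at rt with shaking, followed by GF/C filtration. Ki was obtained by Cheng−Prusoff using saturation KD. Three independent experiments, each in duplicate.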

[5] = biological target: T2, 5-hydroxytryptamine receptor 2A/Metabotropic glutamate receptor 2; experiment: Agonist activity at human 5HT2A/mGlu2 receptor expressed in HEK293 cells co-expressing Gqo5 assessed as increase in intracellular Ca2+ mobilization incubated for 1 hr by Fluo-4 dye based fluorescence assay; type: functional, cell-based
[6] = biological target: T2, 5-hydroxytryptamine receptor 2A/Metabotropic glutamate receptor 2; experiment: Displacement of [3H]-ketanserin from human 5HT2A/mGlu2 receptor expressed in HEK293 cell membranes incubated for 2 hrs by scintillation counting method; procedure, shortened: as §1
[7] = biological target: T1, Metabotropic glutamate receptor 2; experiment: Agonist activity at human mGlu2 receptor expressed in HEK293 cells co-expressing Gqo5 assessed as increase in intracellular Ca2+ mobilization incubated for 1 hr by Fluo-4 dye based fluorescence assay; type: functional, cell-based
[8] = biological target: T2, 5-hydroxytryptamine receptor 2A/Metabotropic glutamate receptor 2; experiment: Antagonist activity at human 5HT2A/mGlu2 receptor expressed in HEK293 cells co-expressing Gqo5 assessed as inhibition of 5HT-induced intracellular Ca2+ mobilization incubated for 1 hr by Fluo-4 dye based fluorescence assay 5HT2A_HUMAN/GRM2_HUMAN P28223/Q14416; type: functional, cell-based
[9] = biological target: T3, 5-hydroxytryptamine receptor 2A; experiment: Antagonist activity at human 5HT2A receptor expressed in HEK293 cells assessed as inhibition of 5HT-induced intracellular Ca2+ mobilization incubated for 1 hr by Fluo-4 dye based fluorescence assay; type: functional, cell-based
[10] = biological target: T2, 5-hydroxytryptamine receptor 2A/Metabotropic glutamate receptor 2; experiment: Displacement of [3H]-ketanserin from human 5HT2A/mGlu2 receptor expressed in HEK293 cell co-expressing Gqo5 membranes incubated for 2 hrs by scintillation counting method; type: cell-based; procedure, shortened: as §1
[11] = biological target: T2, 5-hydroxytryptamine receptor 2A/Metabotropic glutamate receptor 2; experiment: Positive modulator activity at human 5HT2A/mGlu2 receptor expressed in HEK293 cells co-expressing Gqo5 assessed as increase in intracellular Ca2+ mobilization incubated for 1 hr by Fluo-4 dye based fluorescence assay 5HT2A_HUMAN/GRM2_HUMAN P28223/Q14416; type: functional, cell-based

Structure (SMILES)	EC50 ([1]; read-out: EC50) [nM]	IC50 ([2]; read-out: IC50) [nM]	IC50 ([2]; read-out: pIC50 (converted)) [nM]	IC50 [3] [nM]	Ki ([4]; read-out: Ki) [nM]	EC50 ([5]; read-out: EC50) [nM]	Ki ([6]; read-out: Ki) [nM]	Ki ([6]; read-out: pKi (converted)) [nM]	EC50 ([7]; read-out: EC50) [nM]	IC50 [8] [nM]	IC50 ([9]; read-out: IC50) [nM]	Ki ([10]; read-out: Ki) [nM]	EC50 ([1]; read-out: pEC50 (converted)) [nM]	EC50 ([5]; read-out: pEC50 (converted)) [nM]	EC50 ([7]; read-out: pEC50 (converted)) [nM]	Ki ([4]; read-out: pKi (converted)) [nM]	Ki ([10]; read-out: pKi (converted)) [nM]	IC50 ([9]; read-out: pIC50 (converted)) [nM]	EC50 [11] [nM]
COc1c(OCCOCCOCCOCCOCCOCCOCCOCCOc2ccc(C3CCN(c4ccn5c(CC6CC6)nnc5c4Cl)CC3)cc2)cccc1C(=O)C1CCN(CCc2ccc(F)cc2)CC1	510	270		660	110	10000 to 50000	120		1600	470	410	160				120	132		
COc1c(OCCOCCOCCOc2ccc(C3CCN(c4ccn5c(CC6CC6)nnc5c4Cl)CC3)cc2)cccc1C(=O)C1CCN(CCc2ccc(F)cc2)CC1	320	7900		5300	360	10000 to 50000	840		900	9900	1200	1040							
COc1c(OCCOCCOCCOCCOCCOCCOCCOCCOCCOCCOCCOCCOc2ccc(C3CCN(c4ccn5c(CC6CC6)nnc5c4Cl)CC3)cc2)cccc1C(=O)C1CCN(CCc2ccc(F)cc2)CC1	480	1600		700	200	10000 to 50000	170		2500	380	520	170							
COc1c(OCCOCCOCCOCCOCCOc2ccc(C3CCN(c4ccn5c(CC6CC6)nnc5c4Cl)CC3)cc2)cccc1C(=O)C1CCN(CCc2ccc(F)cc2)CC1	510	1000		1900	130	10000 to 50000	180		1600	2400	450	320							
COc1ccccc1C1CCN(c2ccn3c(CC4CC4)nnc3c2Cl)CC1	5.2	10000				210			37		1300				35.5				19
COc1cccc(C(=O)C2CCN(CCc3ccc(F)cc3)CC2)c1OC	> 50000	6.2		24	0.52	> 50000	3		> 50000	5.4	0.81	8.7	> 50100	> 50100	> 50100				

Continued, values first:

EC50 ([1]; read-out: EC50) [nM]	IC50 ([2]; read-out: IC50) [nM]	IC50 ([2]; read-out: pIC50 (converted)) [nM]	IC50 [3] [nM]	Ki ([4]; read-out: Ki) [nM]	EC50 ([5]; read-out: EC50) [nM]	Ki ([6]; read-out: Ki) [nM]	Ki ([6]; read-out: pKi (converted)) [nM]	EC50 ([7]; read-out: EC50) [nM]	IC50 [8] [nM]	IC50 ([9]; read-out: IC50) [nM]	Ki ([10]; read-out: Ki) [nM]	EC50 ([1]; read-out: pEC50 (converted)) [nM]	EC50 ([5]; read-out: pEC50 (converted)) [nM]	EC50 ([7]; read-out: pEC50 (converted)) [nM]	Ki ([4]; read-out: pKi (converted)) [nM]	Ki ([10]; read-out: pKi (converted)) [nM]	IC50 ([9]; read-out: pIC50 (converted)) [nM]	EC50 [11] [nM]	Structure (SMILES)
320	300	309	1200	79	10000 to 50000	70	72.4	1200	140	300	120								COc1c(OCCOCCOCCOCCOCCOCCOCCOCCOCCOCCOc2ccc(C3CCN(c4ccn5c(CC6CC6)nnc5c4Cl)CC3)cc2)cccc1C(=O)C1CCN(CCc2ccc(F)cc2)CC1
> 50000	16		29	3	> 50000	6.5		> 50000	23	9.3	13	> 50100	> 50100	> 50100					COCCOc1cccc(C(=O)C2CCN(CCc3ccc(F)cc3)CC2)c1OC
> 50000	9.2		23		> 50000			> 50000	22	11		> 50100	> 50100	> 50100					COc1c(O)cccc1C(=O)C1CCN(CCc2ccc(F)cc2)CC1
330	1700	1550	990	33	10000 to 50000	100		550	800	280	110						288		COc1c(OCCOCCOCCOCCOc2ccc(C3CCN(c4ccn5c(CC6CC6)nnc5c4Cl)CC3)cc2)cccc1C(=O)C1CCN(CCc2ccc(F)cc2)CC1
530	510		890	100	10000 to 50000	120		1200	420	270	190								COc1c(OCCOCCOCCOCCOCCOCCOc2ccc(C3CCN(c4ccn5c(CC6CC6)nnc5c4Cl)CC3)cc2)cccc1C(=O)C1CCN(CCc2ccc(F)cc2)CC1
